Test results taken from ChEMBL document CHEMBL1121577, “Glycerides as prodrugs. 3. Synthesis and antiinflammatory activity of [1-(p-chlorobenzoyl)-5-methoxy-2-methylindole-3-acetyl]glycerides (indomethacin glycerides)” (J Med Chem, 1980).
Active and inactive are the calls of the source. The rule behind the calls is not given here.

Experiments:
[1] = tested on: Rattus norvegicus; experiment: Dose that inhibits paw swelling by 25% compared with control in carrgeenin rat paw edema assay; i = inactive at 26 uM/Kg; type: functional, organism-based
In short: (§1)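 Rats given glycerides or indomethacin orally 2 h before subplantar injection of 0.1 mL 1.5% carrageenin solution.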

[2] = tested on: Rattus norvegicus; experiment: Dose that inhibits paw swelling by 25% compared with control in carrgeenin rat paw edema assay; type: functional; in short: as §1
[3] = Ratio of UD50 to that of ED25; type: ADME; settings: read-out: Therapeutic ratio
In short: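 Therapeutic index calculated as UD50 (dose causing gastric lesions in 50% of rats) divided by ED25 (dose inhibiting carrageenin paw edema by 25%), both from the same oral rat study.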

[4] = tested on: Rattus norvegicus; experiment: inhibition of swelling in rat paw edema was measured at a dose of 0.8 micro mol/kg/day for days 14-25; type: functional
In short: (§2)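 Adjuvant arthritis in rats: mycobacterial adjuvant injected subcutaneously into the tail; on day 14 animals with definite disease were selected and dosed daily on days 14-25. Hind paw swelling and severity scores (four paws scored) were expressed as % change vs diseased controls. Body weight gain was assessed over days 1-25; + marks significant gain.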

[5] = species: Rattus norvegicus; experiment: compound was measured as dose which produces lesions in the treated animals.; type: functional
In short: (§3)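 Stomachs of rats from the oral carrageenin paw edema study (dosed 2 h before carrageenin) examined for gastric lesions by the Brodie and Hansen method. UD50 is the dose producing lesions in 50% of treated animals.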

[6] = tested on: Rattus norvegicus; experiment: Percent changes of hind paw edema and severity scores compared to control animals at 14.0 micro mol/kg/day; type: functional; in short: as §2
[7] = tested on: Rattus norvegicus; experiment: inhibition of swelling in rat adjuvant-induced arthritis was measured at a dose of 3.3 micro mol/kg/day for days 14-25
[8] = tested on: Rattus norvegicus; experiment: Gain in the body weight of rat was measured at 3.3 micro mol/kg/day. (+ means significant body weight); type: functional, organism-based; in short: as §2
[9] = tested on: Rattus norvegicus; experiment: inhibition of swelling in rat paw edema was measured at a dose of 14.0 micro mol/kg/day for days 14-25; type: functional; in short: as §2
[10] = tested on: Rattus norvegicus; experiment: Gain in the body weight of rat was measured at 14.0 micro mol/kg/day. (+ means significant body weight); type: functional, organism-based; in short: as §2
[11] = tested on: Rattus norvegicus; experiment: Percent changes of hind paw edema and severity scores compared to control animals at 3.3 micro mol/kg/day; type: functional; in short: as §2
[12] = tested on: Rattus norvegicus; experiment: Percent changes of hind paw edema and severity scores compared to control animals at 0.8 micro mol/kg/day; type: functional; in short: as §2
[13] = tested on: Rattus norvegicus; experiment: Percent changes of hind paw edema and severity scores compared to control animals at 1.6 micro mol/kg/day; type: functional; in short: as §2
[14] = tested on: Rattus norvegicus; experiment: inhibition of swelling in rat paw edema was measured at a dose of 1.6 micro mol/kg/day for days 14-25; type: functional; in short: as §2
[15] = tested on: Rattus norvegicus; experiment: inhibition of swelling in rat paw edema was measured at a dose of 0.7 micro mol/kg/day for days 14-25; type: functional; in short: as §2
[16] = tested on: Rattus norvegicus; experiment: Gain in the body weight of rat was measured at 2.8 micro mol/kg/day. (+ means significant body weight); type: functional, organism-based; in short: as §2
[17] = tested on: Rattus norvegicus; experiment: inhibition of swelling in rat paw edema was measured at a dose of 1.4 micro mol/kg/day for days 14-25; type: functional
In short: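 Rat adjuvant arthritis: adjuvant injected subcutaneously into the tail; after 14 days, only rats with definite disease were treated, with daily doses on days 14-25. Hind paw swelling was expressed as percent change versus diseased controls. Severity was scored on four paws, and body weight gain was followed over days 1-25.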

[18] = tested on: Rattus norvegicus; experiment: Percent changes of hind paw edema and severity scores compared to control animals at 0.7 micro mol/kg/day; type: functional; in short: as §2
[19] = tested on: Rattus norvegicus; experiment: inhibition of swelling in rat paw edema was measured at a dose of 2.8 micro mol/kg/day for days 14-25; type: functional; in short: as §2
[20] = Ratio of UD50 to that of ED25; settings: read-out: Therapeutic ratio
[21] = tested on: Rattus norvegicus; experiment: inhibition of swelling in rat paw edema was measured at a dose of 7.0 micro mol/kg/day for days 14-25; type: functional; in short: as §2
[22] = tested on: Rattus norvegicus; experiment: Percent changes of hind paw edema and severity scores compared to control animals at 7.0 micro mol/kg/day; type: functional; in short: as §2
[23] = tested on: Rattus norvegicus; experiment: Percent changes of hind paw edema and severity scores compared to control animals at 2.8 micro mol/kg/day; type: functional; in short: as §2
[24] = species: Rattus norvegicus; experiment: Dose which produced lesions in 50% of the treated animals; type: functional; in short: as §3
[25] = tested on: Rattus norvegicus; experiment: Gain in the body weight of rat was measured at 7.0 micro mol/kg/day. (+ means significant body weight); type: functional, organism-based; in short: as §2
[26] = tested on: Rattus norvegicus; experiment: Percent changes of hind paw edema and severity scores compared to control animals at 1.4 micro mol/kg/day; type: functional; in short: as §2
[27] = tested on: Rattus norvegicus; experiment: Dose that inhibits paw swelling by 25% compared with control in carrgeenin rat paw edema assay; i = inactive at 18 umol/kg; type: functional, organism-based; in short: as §1
[28] = tested on: Rattus norvegicus; experiment: Percent changes of hind paw edema and severity scores compared to control animals at 11.0 micro mol/kg/day; type: functional; in short: as §2
[29] = tested on: Rattus norvegicus; experiment: Gain in the body weight of rat was measured at 11.0 micro mol/kg/day. (+ means significant body weight); type: functional, organism-based; in short: as §2
[30] = tested on: Rattus norvegicus; experiment: Gain in the body weight of rat was measured at 5.6 micro mol/kg/day. (+ means significant body weight); type: functional, organism-based; in short: as §2
[31] = tested on: Rattus norvegicus; experiment: Percent changes of hind paw edema and severity scores compared to control animals at 5.6 micro mol/kg/day; type: functional; in short: as §2
[32] = tested on: Rattus norvegicus; experiment: inhibition of swelling in rat paw edema was measured at a dose of 5.6 micro mol/kg/day for days 14-25; type: functional; in short: as §2
[33] = tested on: Rattus norvegicus; experiment: inhibition of swelling in rat paw edema was measured at a dose of 11.0 micro mol/kg/day for days 14-25; type: functional; in short: as §2

With `COc1ccc2c(c1)c(CC(=O)OCC(O)COC(=O)Cc1c(C)n(C(=O)c3ccc(Cl)cc3)c3ccc(OC)cc13)c(C)n2C(=O)c1ccc(Cl)cc1` as the molecule, how does the ED25 [1] read?
Its ED25 is “inactive”.

For `CCCCCCCCCCCCCCCCCCCC(=O)OCC(COC(=O)CCCCCCCCCCCCCCCCCCC)OC(=O)Cc1c(C)n(C(=O)c2ccc(Cl)cc2)c2ccc(OC)cc12`, which ED25 [2] is on record?
The ED25 was 38 µM/kg.

For `CCCCCCCC(=O)OCC(COC(=O)CCCCCCC)OC(=O)Cc1c(C)n(C(=O)c2ccc(Cl)cc2)c2ccc(OC)cc12`, which ED25 [2] is on record?
Its ED25 is 12 µM/kg.

Which selectivity ratio [3] does the source give for `COc1ccc2c(c1)c(CC(=O)OC(COC(C)=O)COC(C)=O)c(C)n2C(=O)c1ccc(Cl)cc1` here?
Its selectivity ratio is 5.

And the Inhibition [4]?
The Inhibition was 43%.

And the UD50 [5]?
Its UD50 is 67 µM/kg.

What about the Change [6] of the same molecule?
The Change was 60%.

And the Inhibition [7]?
Its Inhibition is 72%.

What about the Change [8] of the same molecule?
The Change was “significant body weight”.

What about the ED25 [2] of the same molecule?
The ED25 was 14 µM/kg.

What about the Inhibition [9] of the same molecule?
The Inhibition was 79%.

What about the Change [10] of the same molecule?
The Change was “significant body weight”.

What about the Change [11] of the same molecule?
The Change was 55%.

And the Change [12]?
The Change was 25%.

What about the Change [13] of the same molecule?
Its Change is 28%.

And the Inhibition [14]?
The Inhibition was 50%.

With `CCCCCCCCCC(=O)OCC(COC(=O)CCCCCCCCC)OC(=O)Cc1c(C)n(C(=O)c2ccc(Cl)cc2)c2ccc(OC)cc12` as the molecule, how does the ED25 [2] read?
Its ED25 is 18 µM/kg.

With `COc1ccc2c(c1)c(CC(=O)OCC(CO)OC(=O)Cc1c(C)n(C(=O)c3ccc(Cl)cc3)c3ccc(OC)cc13)c(C)n2C(=O)c1ccc(Cl)cc1` (centres undefined) as the molecule, how does the ED25 [2] read?
Its ED25 is 31 µM/kg.

With `COc1ccc2c(c1)c(CC(=O)O)c(C)n2C(=O)c1ccc(Cl)cc1` [INDOMETHACIN] as the molecule, how does the Inhibition [15] read?
Its Inhibition is 37%.

What about the Change [16] of the same molecule?
Its Change is “Active”.

What about the Inhibition [17] of the same molecule?
Its Inhibition is 57%.

What about the Change [18] of the same molecule?
The Change was 25%.

What about the Inhibition [19] of the same molecule?
Its Inhibition is 76%.

What about the selectivity ratio [20] of the same molecule?
The selectivity ratio was 2.

What about the Inhibition [21] of the same molecule?
The Inhibition was 75%.

And the ED25 [2]?
The ED25 was 5 µM/kg.

And the Change [22]?
Its Change is 74%.

And the Change [23]?
Its Change is 56%.

And the UD50 [24]?
The UD50 was 10 µM/kg.

And the Change [25]?
Its Change is “Active”.

And the Change [26]?
The Change was 33%.

For `COc1ccc2c(c1)c(CC(=O)OCC(COC(=O)Cc1c(C)n(C(=O)c3ccc(Cl)cc3)c3ccc(OC)cc13)OC(=O)Cc1c(C)n(C(=O)c3ccc(Cl)cc3)c3ccc(OC)cc13)c(C)n2C(=O)c1ccc(Cl)cc1`, which ED25 [27] is on record?
The ED25 was “inactive”.

What does the source list for `CCCCCCCCCCCC(=O)OCC(COC(=O)CCCCCCCCCCC)OC(=O)Cc1c(C)n(C(=O)c2ccc(Cl)cc2)c2ccc(OC)cc12`?
Change [28]: 74%; Change [29]: significant body weight; Change [30]: significant body weight; Inhibition [17]: 30%; Inhibition [19]: 70%; selectivity ratio [20]: 6; Change [31]: 53%; Inhibition [32]: 63%; ED25 [2]: 13 µM/kg; Inhibition [33]: 73%; Change [23]: 41%; UD50 [24]: 78 µM/kg; Change [26]: 30%

With `CCCC(=O)OCC(COC(=O)CCC)OC(=O)Cc1c(C)n(C(=O)c2ccc(Cl)cc2)c2ccc(OC)cc12` as the molecule, how does the ED25 [2] read?
Its ED25 is 22 µM/kg.

Which ED25 [2] does the source give for `CCCCCCCCCCCCCCCC(=O)OCC(COC(=O)CCCCCCCCCCCCCCC)OC(=O)Cc1c(C)n(C(=O)c2ccc(Cl)cc2)c2ccc(OC)cc12` here?
The ED25 was 23 µM/kg.

What does the source list for `COc1ccc2c(c1)c(CC(=O)OCC(O)CO)c(C)n2C(=O)c1ccc(Cl)cc1` (centres undefined)?
Inhibition [4]: 57%; Change [6]: 53%; Inhibition [7]: 73%; Change [8]: significant body weight; ED25 [2]: 5 µM/kg; Inhibition [9]: 76%; Change [10]: significant body weight; Change [11]: 55%; Change [12]: 31%; Change [13]: 42%; Inhibition [14]: 67%

Which ED25 [2] does the source give for `COc1ccc2c(c1)c(CC(=O)OC(CO)CO)c(C)n2C(=O)c1ccc(Cl)cc1` here?
Its ED25 is 21 µM/kg.
